Reference: publication PMC9933479 (ACS Omega, 2023)
“Also recorded” adds a separate entry of the source.

Experiments:
HOP92 = test: In vitro cytotoxicity, expanded lung cancer panel; assay type: cell-based; conditions: Homo sapiens, HOP-92
A549 cells [1] = test: Intracellular ROS, DCFDA/DCFHDA staining; assay type: cell-based, human; conditions: A549, DCFDA dye, 48 h
Summary of the method: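 Seeded A549 cells (3 × 10^4 per well) adhered 24 h at 37 °C, then received test compound at 1, 3.5 or 5 μM for 48 h. Cells were loaded with 10 μM DCFHDA for 30 min at 37 °C and moved to PBS. Intracellular ROS was imaged by fluorescence microscopy. H2O2 (0.05%) was the positive control.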

[2] = tested on: HCT-116 (colon carcinoma); test: MTT assay, cytotoxicity/growth inhibition; assay type: cell-based; conditions: Homo sapiens; for IC50: HCT-116; for inhibition at 20 µM: HCT-116, 48 h, read-out: Cytotoxic Activity (% Growth Inhibition)
Summary of the method: (§1)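 Cells were grown in RPMI (A549, HCT-116, PC-3) or DMEM (MCF-7) with 10% FBS at 37 °C and 5% CO2. Seeding per well was […] and PC-3 8 × 10^4 cells. […] MTT 250 μg/mL, 4 h; DMSO; A570; triplicate; mean ± SE.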

A549 cells [3] = test: DAPI staining, nuclear morphology / apoptosis; assay type: cell-based, human; conditions: A549, 1, 3.5 and 5 μM, 48 h
Summary of the method: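 A549 cells (3 × 10^4 per well) were grown 48 h, then exposed to test compound at 1, 3.5 and 5 μM for 48 h. Cells were washed in PBS, fixed in ice-cold 4% paraformaldehyde for 20 min and permeabilised with 0.25% Triton X-100. Staining was DAPI at 1 μg/mL final for 30 min, read by fluorescence microscopy. Cisplatin 17 μM was the positive control.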

A549 cells [4] = test: Mitochondrial membrane potential, Rhodamine-123 staining; assay type: cell-based, human; conditions: A549, Rh-123 dye, 1, 3.5 and 5 μM, 48 h, versus untreated cells
Summary of the method: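 A549 cells (3 × 10^4 per well) adhered 24 h at 37 °C and were treated with test compound at 1, 3.5 and 5 μM for 48 h. They were stained with 10 μM rhodamine-123 for 30 min at 37 °C and washed in PBS. Fluorescence microscopy read mitochondrial membrane potential as Rh-123 fluorescence, compared with untreated cells.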

A549 (lung carcinoma) = test: MTT assay, cytotoxicity/growth inhibition; assay type: cell-based, human; conditions: for Cytotoxic Activity (% Growth Inhibition): A549, 20 μM concentration, MTT, 48 h, 20 µM; for IC50 / inhibition at 20 µM: Homo sapiens; for IC50: A549; for inhibition at 20 µM: A549, 48 h, read-out: Cytotoxic Activity (% Growth Inhibition), A549, 20 μM concentration, MTT, 48 h
Summary of the method: as §1

[5] = tested on: normal human embryonic kidney cells (HEK293); test: Selectivity index versus normal cell line; assay type: cell-based
MCF-7 (breast carcinoma) = test: MTT assay, cytotoxicity/growth inhibition; assay type: cell-based; conditions: Homo sapiens; for IC50: MCF7; for inhibition at 20 µM: MCF7, 48 h, read-out: Cytotoxic Activity (% Growth Inhibition)
Summary of the method: as §1

HOP62 = test: In vitro cytotoxicity, expanded lung cancer panel; assay type: cell-based; conditions: Homo sapiens, HOP-62
[6] = tested on: PC-3 (prostate carcinoma); test: MTT assay, cytotoxicity/growth inhibition; assay type: cell-based; conditions: Homo sapiens; for inhibition at 20 µM: 48 h, read-out: Cytotoxic Activity (% Growth Inhibition)
Summary of the method: as §1

Question: What does the source list for `COc1ccc(CC(=O)OCC2=CCC3[C@](C)(CO)[C@H](O)CC[C@@]3(C)[C@@H]2/C=C/C2=CCOC2=O)cc1` (stereo partly drawn) [Compound 9s, ((1S,5R,6R,8aR)-6-Hydroxy-5-(hydroxymethyl)-5,8a-dimethyl-1-((E)-2-(2-oxo-2,5-dihydrofuran-3-yl)vinyl)-1,4,4a,5,6,7,8,8a-octahydronaphthalen-2-yl)methyl 2-(4-Methoxyphenyl)acetate]?
Answer: IC50 (HOP92): 38.6 µM; intracellular ROS generation (A549 cells [1]; 1 μM): increases reactive oxygen species (ROS); also recorded: significantly induced more ROS generation; intracellular ROS levels (A549 cells [1]; 3.5 and 5 μM): ROS levels decrease; IC50 [2]: > 20 µM; inhibition at 20 µM [2]: 4.1 ± 0.97%; nuclear morphology / apoptosis (DAPI staining) (A549 cells [3]): nuclear morphological changes; also recorded: altered staining pattern, apoptotic bodies, and condensed chromatin; also recorded: induces apoptosis; mitochondrial membrane potential (MMP) (A549 cells [4]): disturbed mitochondrial membrane potential (MMP); also recorded: significant reduction in MMP; also recorded: disturbs mitochondrial membrane potential; Cytotoxic Activity (% Growth Inhibition) (A549 (lung carcinoma)): 82.2 ± 0.78%; potency relative to andrographolide (times / fold more potent) (A549 (lung carcinoma); A549, ratio of IC50 values): ~7; IC50 (A549 (lung carcinoma)): 3.5 µM; inhibition at 20 µM (A549 (lung carcinoma)): 82%; selectivity index (SI) wrt HEK cell line ([5]; A549 versus HEK293): 13.9; selectivity index (SI) wrt HEK cell line ([5]; HOP62 versus HEK293): 3.7; selectivity index (SI) wrt HEK cell line ([5]; HOP92 versus HEK293): 1.26; IC50 (MCF-7 (breast carcinoma)): 14.6 µM; inhibition at 20 µM (MCF-7 (breast carcinoma)): 54 ± 0.74%; IC50 (HOP62): 13 µM; IC50 [6]: > 20 µM; inhibition at 20 µM [6]: 27.6 ± 0.89%

Question: With `C[C@]1(CO)C2CC=C(COC(=O)Cc3ccc(Cl)c(Cl)c3)[C@@H](/C=C/C3=CCOC3=O)[C@]2(C)CC[C@H]1O` (stereo partly drawn) [Compound 9v, ((1S,5R,6R,8aR)-6-Hydroxy-5-(hydroxymethyl)-5,8a-dimethyl-1-((E)-2-(2-oxo-2,5-dihydrofuran-3-yl)vinyl)-1,4,4a,5,6,7,8,8a-octahydronaphthalen-2-yl)methyl 2-(3,4-Dichlorophenyl)acetate] as the molecule, how does the IC50 [2] read?
Answer: The IC50 was over 20 µM.

Question: What about the inhibition at 20 µM [2] of the same molecule?
Answer: Its inhibition at 20 µM is 5.7 ± 6.1%.

Question: And the “Cytotoxic Activity (% Growth Inhibition)” value (A549 (lung carcinoma))?
Answer: The value was 72.7 ± 0.54%.

Question: And the IC50 (A549 (lung carcinoma))?
Answer: Its IC50 is 7.5 µM.

Question: What about the inhibition at 20 µM (A549 (lung carcinoma)) of the same molecule?
Answer: The inhibition at 20 µM was 72%.

Question: And the IC50 (MCF-7 (breast carcinoma))?
Answer: The IC50 was over 20 µM.

Question: And the inhibition at 20 µM (MCF-7 (breast carcinoma))?
Answer: Its inhibition at 20 µM is 29 ± 0.78%.

Question: What about the IC50 [6] of the same molecule?
Answer: The IC50 was over 20 µM.

Question: And the inhibition at 20 µM [6]?
Answer: Its inhibition at 20 µM is 26.5 ± 0.54%.

Question: With `CCCCCCCC(=O)OCC1=CCC2[C@](C)(CO)[C@H](O)CC[C@@]2(C)[C@@H]1/C=C/C1=CCOC1=O` (stereo partly drawn) [Compound 9w, ((1S,5R,6R,8aR)-6-Hydroxy-5-(hydroxymethyl)-5,8a-dimethyl-1-((E)-2-(2-oxo-2,5-dihydrofuran-3-yl)vinyl)-1,4,4a,5,6,7,8,8a-octahydronaphthalen-2-yl)methyl Octanoate] as the molecule, how does the inhibition at 20 µM [2] read?
Answer: Its inhibition at 20 µM is 23.9 ± 0.58%.

Question: And the inhibition at 20 µM (A549 (lung carcinoma))?
Answer: The inhibition at 20 µM was 16.8 ± 0.93%.

Question: What about the inhibition at 20 µM (MCF-7 (breast carcinoma)) of the same molecule?
Answer: The inhibition at 20 µM was 25 ± 0.36%.

Question: What about the inhibition at 20 µM [6] of the same molecule?
Answer: Its inhibition at 20 µM is 67 ± 0.75%.

Question: For `CCCCCCCCCC(=O)OCC1=CCC2[C@](C)(CO)[C@H](O)CC[C@@]2(C)[C@@H]1/C=C/C1=CCOC1=O` (stereo partly drawn) [Compound 9x, ((1S,5R,6R,8aR)-6-Hydroxy-5-(hydroxymethyl)-5,8a-dimethyl-1-((E)-2-(2-oxo-2,5-dihydrofuran-3-yl)vinyl)-1,4,4a,5,6,7,8,8a-octahydronaphthalen-2-yl)methyl Decanoate], which inhibition at 20 µM [2] is on record?
Answer: Its inhibition at 20 µM is 2.7 ± 0.51%.

Question: And the inhibition at 20 µM (A549 (lung carcinoma))?
Answer: The inhibition at 20 µM was 23.2 ± 0.74%.

Question: And the inhibition at 20 µM (MCF-7 (breast carcinoma))?
Answer: The inhibition at 20 µM was 46 ± 0.84%.

Question: And the inhibition at 20 µM [6]?
Answer: The inhibition at 20 µM was 24 ± 0.83%.

Question: Which results are given for `CCCCCCCCCCCC(=O)OCC1=CCC2[C@](C)(CO)[C@H](O)CC[C@@]2(C)[C@@H]1/C=C/C1=CCOC1=O` (stereo partly drawn) [Compound 9y, ((1S,5R,6R,8aR)-6-Hydroxy-5-(hydroxymethyl)-5,8a-dimethyl-1-((E)-2-(2-oxo-2,5-dihydrofuran-3-yl)vinyl)-1,4,4a,5,6,7,8,8a-octahydronaphthalen-2-yl)methyl Dodecanoate]?
Answer: inhibition at 20 µM [2]: 4.6 ± 0.44%; inhibition at 20 µM (A549 (lung carcinoma)): 1.6 ± 0.98%; inhibition at 20 µM (MCF-7 (breast carcinoma)): 38 ± 0.18%; inhibition at 20 µM [6]: 66 ± 0.47%
